test: Toxicity liver stage against HepG2, at 10uM; assay type: cell-based; set-up: test concentration 10 uM, cell line HepG2-A16-CD81EGFP; details: human, HepG2-A16-CD81EGFP cells; read-out: INHIBITION
Procedure, shortened: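 Uninfected HepG2-A16-CD81EGFP cells, 3 × 10^3 per well, 1536-well, plated on prespotted compound at 10 μM final, parasite-free screening media added to match infected plates; puromycin 10 μM positive, DMSO 0.5% negative; run in parallel with 48 h PbLuc assay at 37 °C, 5% CO2; viability by CellTiter-Glo luminescence, normalized to controls.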

Structure (SMILES)	cytotoxicity at 10 µM
COCC(O)CN1CC(C)(C)CN(C(=O)CCc2ccccc2)CC1=O (stereo unspecified)	-1.83%
CCn1cc(-c2nn3c(C(C)C)nnc3s2)c(C)n1	-14.6%
CC(C)CC1SCC(=O)Nc2c1cnn2C1CCCC1 (stereo unspecified)	-2.17%
CC(C)n1ncc2c1NC(=O)CSC2C(F)(F)F (stereo unspecified)	-11.1%
CCCS(=O)(=O)N1CCN(c2ccc3nnc(CC)n3n2)CC1	8.75%
Cc1noc(-c2ccc(N3CCCC(C(N)=O)C3)nc2)n1 (stereo unspecified)	9.36%
O=C1C[C@H]2[C@@H](CCN2C(=O)Cc2cccs2)N1CC1CC1	3.2%
Cc1ccc(CN2CCC3(CCCN(C(=O)N(C)C)C3)C2)cc1 (stereo unspecified)	6.28%
COCCN1C(=O)CC[C@@H]2[C@H]1CCN2C(=O)N(C)C	10.7%
CCS(=O)(=O)N1Cc2nccn2CC(CN2CCCC2)C1 (stereo unspecified)	-124%
CC(C)C(=O)N1CCC12CCCN(C(=O)c1ccnnc1)C2 (stereo unspecified)	7.8%
CC(C)NC(=O)c1cc2c(nc1N(C)C)CCN(S(=O)(=O)C1CC1)CC2	-149%
O=c1c(S(=O)(=O)N2CCCCC2)cccn1Cc1cccnc1	-2.56%
CCSC1=Nc2c(cnn2-c2ccc(Cl)cc2)C2=NCCCN12	8.49%
CC(C)(C)n1ncc2c1NC(=O)CC2c1ccsc1 (stereo unspecified)	20.4%
COc1cccc(CNCc2ccc(F)cc2Cl)c1O	-3.3%
Cc1nc(N2CCN(C(=O)C3CC3)CC2)c2c(n1)c(C)nn2C	5.42%
CCCn1nccc1-c1cc(C2CCN(S(C)(=O)=O)CC2)nc(C)n1	-10.7%
Cc1n[nH]c(C)c1-c1cnc(CC2CCCN(S(C)(=O)=O)C2)cn1 (stereo unspecified)	-7.3%
CN1CCCCC[C@@H]2[C@@H]1[C@H](c1ccccc1)CN2C(=O)c1ccccn1	-24.5%
Cc1cc(F)cc2c(NCC(C)(C)C(N)=O)c(C#N)cnc12	-3.25%
CC(C(=O)N(Cc1ccccc1)CC(F)(F)F)S(C)(=O)=O (stereo unspecified)	11%
COC(=O)c1ccc(C(=O)N2CCc3c(ncn3C3CC3)C2)cc1	-3.34%

Structure (SMILES)	cytotoxicity at 10 µM
CSCC(C)NS(=O)(=O)c1ccc(C)c(N(C)C)c1 (stereo unspecified)	-3.25%
Cc1ccc(C2CSCCN2C(=O)c2cccnc2)cc1 (stereo unspecified)	-4.11%
Cc1cc(C(=O)NC(C)Cc2ccccc2Cl)n(C)n1 (stereo unspecified)	2.8%
CCOCCCNc1nc(CS(=O)(=O)c2ccccc2)cs1	9.75%
Cc1ccc(CN(C(=O)NCC2CCS(=O)(=O)C2)C2CC2)o1 (stereo unspecified)	-144%
CC(C)CC(=O)N1Cc2ccccc2CC1C(=O)Nc1nncs1 (stereo unspecified)	-154%
COc1ccccc1NC(=O)CCNC(=O)c1ccoc1	1.66%
Cc1c(F)cccc1S(=O)(=O)N(C)CC(C)O (stereo unspecified)	4.98%
Cc1cnn(CCNCC(=O)Nc2ccc(Br)cn2)c1	1.9%
CCOc1cc(NC(=O)N2CCC3(CCOCC3)C2)ccc1C	2.89%
CC1CCc2sc(C(=O)Nc3cnn(C)c3)cc2C1 (stereo unspecified)	9.48%
CC(C)c1csc(NC(=O)NC2CCCN(c3cnn(C)c3)C2)n1 (stereo unspecified)	15%
COC(=O)c1ccc(N2CCN(C(=O)C(C)C)C(C)C2)cc1 (stereo unspecified)	-10.4%
COc1ccc2c(c1)CCCN2C(=O)CNCC1CN(C)CCO1 (stereo unspecified)	4.78%
Cc1ccc(C(=O)N(Cc2ccc(F)cc2)C2CC2)c(=O)[nH]1	-1.4%
Cn1cc(C2CCCN2CC(=O)N(CCC#N)Cc2ccco2)cn1 (stereo unspecified)	-6.18%
O=C(Cn1cccnc1=O)NCC1Cc2ccccc2O1 (stereo unspecified)	-4.62%
Cc1cc(CN(C)C(=O)NCc2ccnc(OC3CCCC3)c2)no1	9.52%
COc1c(C)cnc(CNC(=O)c2cc(C)nc3onc(C)c23)c1C	-0.947%
CCOCCC1(CNC(=O)c2ccncc2)CCC1	4.11%
CC(=O)NCCCOc1c(C)cccc1Cl	0.238%
O=C(NCc1cccc(N2CC=CC2)c1)NC1CC1	9.34%
CC(C)CNC(=O)Nc1cccc(CN2CCOC2=O)c1	-1.1%

Structure (SMILES)	cytotoxicity at 10 µM
Cc1cccc(C)c1OCC(=O)Nc1cccn(C)c1=O	4.08%
COC(=O)NCC(=O)NC1CC(C)(C)Cc2oc(C)cc21 (stereo unspecified)	-20.8%
COCCN1CCN(CC(=O)N(C)Cc2ccsc2)CC1C (stereo unspecified)	-127%
CN(Cc1cnn(C)c1)C(=O)C1COCC(=O)N1Cc1ccccc1 (stereo unspecified)	-4.33%
CCCN(C(=O)c1cc2c([nH]c1=O)CCCC2=O)C1CCCCC1	-0.708%
CC(C)(O)CN1CCN(C(=O)COCC2CC2)CC1	-9.17%
CC1CN(c2ccc(CNC(=O)NCc3ccoc3)cn2)CCO1 (stereo unspecified)	4.38%
COc1ccc(CCN(C)C(=O)c2cc(C(C)=O)c[nH]2)cc1OC	5.38%
CCc1cnc(N2CCN(Cc3ccon3)CC2)s1	1.16%
CC(C)OCCn1nnnc1Cc1ccc(Br)cc1	-5.58%
CC(O)CN1CCC(CN(C)Cc2cc(C#N)ccc2F)CC1 (stereo unspecified)	2.05%
CC(C)N(Cc1cccnc1)C(=O)CCSc1ccc(C#N)cc1	27.1%
COc1ccc(Br)cc1CCC(=O)N1CCSCC1	5.48%
CS(=O)(=O)N1CCCN(c2nccn3cnnc23)CC1	-8.85%
CCCNC(=O)CN1CCOC(c2ccc(Br)cc2)C1 (stereo unspecified)	-2.56%
CCn1c(C)nnc1CN(C)C1CCN(Cc2nccn2C)C1 (stereo unspecified)	17.8%
Cc1cnn(CCNCc2ccc(OCc3csc(C)n3)cc2)c1	-6.32%
Cc1ccc(-c2ccnc3cc(CC(=O)N4CCN(C)CC4)nn23)cc1	-1.72%
O=C(NCc1cccnc1N1CCc2ccccc2C1)c1cc(=O)[nH][nH]1	6.99%
CN(Cc1ccc(C2CC(=O)Nc3n[nH]cc32)o1)S(C)(=O)=O (stereo unspecified)	-13.8%
CC(C)[C@@H]1CN(Cc2cnc3c(S(C)(=O)=O)cnn3c2)C[C@H]1N(C)C	-3.5%
OC[C@H]1CN(Cc2c(Cl)cncc2Cl)C[C@H]1CN1CCOCC1	-107%
Cc1cccc(-c2ncc(CNC(C)CO)cn2)c1 (stereo unspecified)	2.16%

Structure (SMILES)	cytotoxicity at 10 µM
COc1nc2c(cc1C(=O)NC(C)Cc1cc(C)n[nH]1)CCC2 (stereo unspecified)	-137%
CN1C(=O)CC(C(=O)O)C12CCN(Cc1ccc(F)c(Cl)c1)CC2 (stereo unspecified)	0.998%
CCSc1ncc(CN2CCN(c3ncc(C)c(N)n3)CC2)cn1	-4.65%
Cc1cc(CNC(=O)C2CCN(CC(N)=O)CC2)cc(C)n1	-3.06%
CN(CCc1noc(C2CC2)n1)C(=O)CN1C(=O)COc2ccccc21	-141%
Cc1cc(N(C)CCCn2cccn2)nc(-c2cccnc2)n1	16.3%
COCCN(Cc1cnn(C)c1)c1nc(C)nc2sccc12	-138%
Cc1nccc(-c2ccccc2)c1C(=O)N1CC[C@](C)(O)[C@H](C)C1	3.41%
COc1cc(N2CCCC(c3nccn3Cc3cscn3)C2)nc(N)n1 (stereo unspecified)	-4.66%
O=C(c1cncc(N2CCC3(CCNCC3)CC2)n1)N1CCCC1	-14.6%
CC(C)C(Sc1nncn1C1CC1)C(=O)NCc1cccnc1 (stereo unspecified)	-6.86%
CC(C)Cn1cc(NC(=O)N2CCCC2)cn1	-5.28%
COCCCNC(=O)Nc1ccc(-n2cncn2)c(C(F)(F)F)c1	-6.98%
CC(C)c1ccc(OCCC(=O)N2CCC(C(=O)N(C)C)CC2)cc1	-17.5%
CC(C(=O)NCc1ccnc(N2CCCCCC2)c1)n1cccn1 (stereo unspecified)	-15.8%
CS(=O)(=O)CCN1CCCC1c1noc(C2CC2)n1 (stereo unspecified)	-6.82%
CC(C)(C)c1n[nH]c(C2CN(Cc3nnc(C4CCC4)o3)CCO2)n1 (stereo unspecified)	-8.24%
CC(O)(CN1CCC(O)CC1)c1cccc(C(F)(F)F)c1 (stereo unspecified)	-0.0552%
O=C(NCCn1ccnc1)N1CCCN(Cc2cccs2)CC1	-29.7%
CCN1CCN(CCNC(=O)c2sc(C(C)C)nc2C)CC1	6.23%
CC(=O)N(Cc1noc(C)n1)C1CCN(Cc2ccccn2)C1 (stereo unspecified)	-5.82%
CCCc1noc(CNC2CCCN(Cc3noc(C4CC4)n3)C2)n1 (stereo unspecified)	-13.5%
CCOCc1cc(CN2CCn3c(CO)nnc3C2)ccc1OC	-37.2%

Structure (SMILES)	cytotoxicity at 10 µM
COCC1c2c(cnn2CC2CC2)CCN1Cc1ccsc1 (stereo unspecified)	6.75%
CC(C)c1cc(=O)[nH]c(C(C)(C)N)n1	-1.05%
O=C(COC[C@H]1CC[C@H]2[C@H](CCN2c2ccccn2)O1)N1CCCC1	0.748%
CC(C)Nc1nc2c(cc1C(=O)NCC1CC1)CCN(S(C)(=O)=O)CC2	-1.48%
CN(C)CCN1C(=O)CCC12CCCN(C(=O)C1CC=CC1)CC2 (stereo unspecified)	3.7%
CCn1nc(C)cc1C(=O)N1C[C@H]2CCC[C@@]2(COc2ccccn2)C1	0.529%
CCN1CCC2(CN(C(=O)N(C)C)CC23CCN(CC2CC2)CC3)C1=O (stereo unspecified)	0.199%
Cn1ccnc1CN1CCC2(CC1)CCN(Cc1ccoc1)C2	-6.08%
Cc1ccc(CN2Cc3nnn(C)c3C(COCc3ccccn3)C2)s1 (stereo unspecified)	7.8%
Cc1nc(CN2C(=O)CCC23CCN(c2ncccn2)CC3)cs1	-7.71%
Cn1cccc1C(=O)N[C@@H]1CN(Cc2ccsc2)[C@@H]2COC[C@@H]21	9.9%
CC(=O)N1CCC2(CC1)CC(N1CCOCC1)c1ccc(C)cc12 (stereo unspecified)	-137%
CN(Cc1ccco1)C1CCC12CCN(C(=O)c1ccnnc1)CC2 (stereo unspecified)	0.081%
CC(=O)N(C)Cc1nn(C)c2c1CN(Cc1ccsc1)C2	-134%
CCn1cc(-n2cc3nc(N4CCOCC4)[nH]cc-3c2=O)cn1	3.43%
CCCn1nccc1NC(=O)CN1CCn2c(nnc2C2CC2)C1	-8%
COC(=O)Cn1c(=O)[nH]c2cn(-c3ccc(Br)cc3)c(=O)n21	1.4%
COCc1cccc(C(=O)N2C[C@@H]3CC[C@H]2CN(Cc2cscn2)C3)n1	5.01%
Cc1noc(C)c1C(=O)N1C[C@@H]2CC[C@H]1CN(c1cnccn1)C2	8.32%
